Source: ChEMBL document CHEMBL4725432, “Dethioacylation by Sirtuins 1-3: Considerations for Drug Design Using Mechanism-Based Sirtuin Inhibition” (ACS Med Chem Lett, 2020)
Calls of active or inactive are those of the source. No cut-off for these calls is given here.

Key:
[1] = biological target: T1, NAD-dependent protein deacetylase sirtuin-1 (Homo sapiens) (UniProt Q96EB6); assay: Inhibition of human N-terminal GST-tagged SIRT1 (193 to 741 residues) expressed in Escherichia coli preincubated with NAD+ for 30 mins using Ac-Gln-Pro-Lys-Lys(Ac)-AMC (oxo-10) as substrate at 1 to 100 uM measured after 90 mins by fluorescence assay; settings: dose microM 1-100, time 120.0 min
T1 sequence (whole entry): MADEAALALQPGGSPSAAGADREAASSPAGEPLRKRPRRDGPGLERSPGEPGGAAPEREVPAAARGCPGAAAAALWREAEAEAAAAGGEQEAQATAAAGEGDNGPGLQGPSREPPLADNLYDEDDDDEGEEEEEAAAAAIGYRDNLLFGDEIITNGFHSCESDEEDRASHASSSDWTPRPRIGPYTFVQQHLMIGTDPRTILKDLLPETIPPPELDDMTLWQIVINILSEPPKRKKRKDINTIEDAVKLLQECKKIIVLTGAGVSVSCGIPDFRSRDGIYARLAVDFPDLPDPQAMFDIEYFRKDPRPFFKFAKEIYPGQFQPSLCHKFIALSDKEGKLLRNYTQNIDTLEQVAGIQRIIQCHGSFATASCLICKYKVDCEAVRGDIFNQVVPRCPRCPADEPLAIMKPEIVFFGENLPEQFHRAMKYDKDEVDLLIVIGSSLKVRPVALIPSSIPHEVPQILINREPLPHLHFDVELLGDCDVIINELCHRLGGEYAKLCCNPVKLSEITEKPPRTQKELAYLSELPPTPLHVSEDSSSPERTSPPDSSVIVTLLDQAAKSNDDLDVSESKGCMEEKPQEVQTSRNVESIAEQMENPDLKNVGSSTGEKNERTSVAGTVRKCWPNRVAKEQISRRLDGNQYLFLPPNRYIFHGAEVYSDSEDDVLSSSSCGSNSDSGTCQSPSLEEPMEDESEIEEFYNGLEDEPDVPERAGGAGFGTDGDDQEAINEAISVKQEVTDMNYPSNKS
In short: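 Recombinant SIRT1 (100 nM) preincubated 30 min with compound, either with or without NAD+ (500 μM), before the fluorogenic deacetylation read-out. Single-dose %-inhibition. Two independent experiments in duplicate, standard deviation.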

[2] = biological target: T2, NAD-dependent protein deacetylase sirtuin-2 (Homo sapiens) (UniProt Q8IXJ6); assay: Inhibition of human recombinant C-terminal His-tagged SIRT2 (50 to 356 residues) deacetylation activity in presence of substrate and NAD+ incubated for 60 mins measured after 90 mins by fluorescence assay
T2 sequence (whole entry): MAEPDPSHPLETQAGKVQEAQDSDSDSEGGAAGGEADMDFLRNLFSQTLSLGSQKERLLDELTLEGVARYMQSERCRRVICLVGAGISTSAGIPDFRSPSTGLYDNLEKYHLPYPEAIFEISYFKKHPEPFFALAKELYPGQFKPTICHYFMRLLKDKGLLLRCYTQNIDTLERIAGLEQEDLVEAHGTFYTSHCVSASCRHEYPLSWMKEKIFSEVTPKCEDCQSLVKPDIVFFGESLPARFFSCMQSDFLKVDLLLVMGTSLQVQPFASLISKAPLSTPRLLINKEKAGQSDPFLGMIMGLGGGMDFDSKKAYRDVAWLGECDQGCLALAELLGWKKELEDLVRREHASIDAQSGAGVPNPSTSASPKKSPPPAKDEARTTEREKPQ
In short: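 Recombinant SIRT2 (100 nM or 250 nM) incubated with fluorogenic thioacyl or oxo lysine-AMC substrates plus NAD+. Deacylation read by fluorescence. Two independent experiments in duplicate, standard deviation.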

[3] = biological target: T1, NAD-dependent protein deacetylase sirtuin-1 (Homo sapiens); assay: Inhibition of SIRT1 in HEK293 cells assessed as increase in p53 acetylation co-treated with TSA at 25 uM for 6 hrs by western blot analysis; assay type: cell-based
In short: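 HEK293 cells exposed 6 h to compound at 25 μM together with TSA (1 μM). Whole-cell lysates immunoblotted for Ac-p53 (K382) and total p53. Ratio Ac-p53/p53 normalized to DMSO control. Two independent experiments in duplicate, SEM.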

[4] = Metabolic stability of compound in human serum assessed as half life incubated for >10 mins measured after 90 mins by HPLC analysis; assay type: ADME, cell-free
[5] = biological target: T1, NAD-dependent protein deacetylase sirtuin-1 (Homo sapiens); assay: Inhibition of human recombinant N-terminal GST-tagged SIRT1 (193 to 741 residues) deacetylation activity in presence of substrate and NAD+ at 15 uM after 30 mins by reversed-phase UPLC-MS analysis relative to control
[6] = biological target: T1, NAD-dependent protein deacetylase sirtuin-1 (Homo sapiens); assay: Inhibition of human recombinant N-terminal GST-tagged SIRT1 (193 to 741 residues) deacetylation activity in presence of substrate and NAD+ at 15 uM after 60 mins by reversed-phase UPLC-MS analysis relative to control
[7] = biological target: T3, NAD-dependent protein deacetylase sirtuin-2 (Homo sapiens, UniProt Q8IXJ6); assay: Inhibition of human C-terminal His-tagged SIRT2 (50 to 356 residues) expressed in Escherichia coli using Ac-Gln-Pro-Lys-Lys(pro)-AMC (oxo-11) as substrate by fluorescence assay
T3 sequence (Q8IXJ6 whole entry): T2 sequence (whole entry)

[8] = biological target: T1, NAD-dependent protein deacetylase sirtuin-1 (Homo sapiens); assay: Inhibition of human recombinant N-terminal GST-tagged SIRT1 (193 to 741 residues) deacetylation activity in presence of substrate and NAD+ at 15 uM after 15 to 60 mins by reversed-phase UPLC-MS analysis; settings: time min 15-60
[9] = biological target: T1, NAD-dependent protein deacetylase sirtuin-1 (Homo sapiens); assay: Inhibition of human N-terminal GST-tagged SIRT1 (193 to 741 residues) expressed in Escherichia coli preincubated without NAD+ for 30 mins using Ac-Gln-Pro-Lys-Lys(Ac)-AMC (oxo-10) as substrate at 1 to 100 uM measured after 90 mins by fluorescence assay; settings: dose microM 1-100, time 30.0 min
[10] = biological target: T4, NAD-dependent protein deacetylase sirtuin-1 (Homo sapiens, UniProt Q96EB6); assay: Inhibition of human recombinant N-terminal GST-tagged SIRT1 (193 to 741 residues) expressed in Escherichia coli using Ac-Gln-Pro-Lys-Lys(Ac)-AMC (oxo-10) as substrate by fluorescence assay
T4 sequence (Q96EB6 whole entry): T1 sequence (whole entry)

[11] = biological target: T5, NAD-dependent protein deacetylase sirtuin-3, mitochondrial (Homo sapiens) (UniProt Q9NTG7); assay: Inhibition of human N-terminal GST-tagged SIRT3 (102 to 399 residues) expressed in Escherichia coli using Ac-Gln-Pro-Lys-Lys(but)-AMC (oxo-12) as substrate at 100 uM by fluorescence assay relative to control
T5 sequence (whole entry): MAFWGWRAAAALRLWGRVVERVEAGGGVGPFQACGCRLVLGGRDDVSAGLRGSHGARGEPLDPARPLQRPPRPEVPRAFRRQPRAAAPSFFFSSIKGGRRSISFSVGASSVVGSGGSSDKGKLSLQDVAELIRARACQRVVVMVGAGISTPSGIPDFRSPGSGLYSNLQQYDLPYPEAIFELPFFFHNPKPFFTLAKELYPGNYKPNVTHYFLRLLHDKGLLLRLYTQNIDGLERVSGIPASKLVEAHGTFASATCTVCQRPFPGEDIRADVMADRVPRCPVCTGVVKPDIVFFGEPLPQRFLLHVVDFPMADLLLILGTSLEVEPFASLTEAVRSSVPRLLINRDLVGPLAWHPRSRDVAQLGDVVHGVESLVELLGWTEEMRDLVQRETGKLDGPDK

| SMILES | inhibition [1] | inhibition [2] | inhibition [3] | half-life [4] [h] | inhibition [5] [%] | inhibition [6] [%] | IC50 [7] [nM] | inhibition [8] | inhibition [9] | IC50 [10] [nM] | inhibition [11] [%] |
| --- | --- | --- | --- | --- | --- | --- | --- | --- | --- | --- | --- |
| CC(=S)NCCCC[C@H](NC(=O)OCc1ccccc1)C(=O)N[C@@H](Cc1c[nH]c2ccccc12)C(=O)NC(C)C | Active | inactive | Active | > 7 | 3 | 7 | – | – | – | – | – |
| CCC(=S)NCCCC[C@H](NC(=O)OCc1ccccc1)C(=O)N[C@@H](Cc1c[nH]c2ccccc12)C(=O)NC(C)C | inactive | inactive | – | 7 | – | – | 2200 | Active | inactive | 510 | 19 |
